The values that follow come from ChEMBL document CHEMBL3862029, “Discovery of 8-Membered Ring Sulfonamides as Inhibitors of Oncogenic Mutant Isocitrate Dehydrogenase 1” (ACS Med Chem Lett, 2016).

For this test, the target named is Isocitrate dehydrogenase [NADP] cytoplasmic (Homo sapiens, UniProt O75874, R132H). Kind of test: Inhibition of human C-terminal His8-tagged IDH1-R132H mutant expressed in Escherichia coli Rosetta assessed as inhibition of ketoreductase activity by measuring NADPH consumption preincubated for 60 mins followed by addition of alpha-KG as substrate measured after 50 mins in presence of NADPH and Mg2+ by resazurin based diaphorase-coupled fluorescence assay. An outline of the steps:
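IDH1-R132H–Mg2+ ketoreductase assay reading NADPH consumption through a diaphorase-coupled fluorescence reaction. Buffer contained 0.01% Tween 20 against aggregation. Primary screen at 15 μM in duplicate, with positives set at ≥60% inhibition in both replicates. Retests were in 8-point dose.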
In general terms: Alamar Blue is a resazurin reagent that responds to reducing activity.

pIC50: −log10 of the molar value.

Sequence of Isocitrate dehydrogenase [NADP] cytoplasmic (O75874 2-414 R132H limits assumed): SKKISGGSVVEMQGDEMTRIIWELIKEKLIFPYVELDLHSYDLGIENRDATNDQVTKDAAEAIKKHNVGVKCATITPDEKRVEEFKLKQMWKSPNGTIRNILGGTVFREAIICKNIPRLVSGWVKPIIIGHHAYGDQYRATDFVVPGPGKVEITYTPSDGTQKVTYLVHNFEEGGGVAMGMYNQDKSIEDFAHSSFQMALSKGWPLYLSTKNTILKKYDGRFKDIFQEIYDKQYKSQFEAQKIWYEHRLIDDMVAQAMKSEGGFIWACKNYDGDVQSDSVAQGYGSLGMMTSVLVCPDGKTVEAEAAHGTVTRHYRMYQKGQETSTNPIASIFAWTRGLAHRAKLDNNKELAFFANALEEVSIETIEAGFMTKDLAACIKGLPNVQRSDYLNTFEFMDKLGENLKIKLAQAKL

Regarding `C[C@@H]1CN([C@@H](C)CO)S(=O)(=O)c2ccc(C#Cc3cccc(F)c3)cc2O[C@H]1CN(C)C(=O)Nc1ccccc1`, the pIC50 (in general, the IC50 on a negative log10 scale, so that one unit is a factor of ten) is 5.51.

With `C[C@@H]1CN([C@@H](C)CO)S(=O)(=O)c2ccc(C#Cc3cccc(F)c3)cc2O[C@H]1CN(C)C(=O)N(C)C1CCCCC1`, the pIC50 was 5.24.

`COc1ccc(C#Cc2ccc3c(c2)O[C@@H](CN(C)C(=O)NC2CCCCC2)[C@H](C)CN([C@@H](C)CO)S3(=O)=O)cc1`: the negative logarithm of the IC50 (pIC50) is 7.04.

Take `C[C@@H]1CN([C@@H](C)CO)S(=O)(=O)c2ccc(C#C[Si](C)(C)C)cc2O[C@H]1CN(C)C(=O)NC1CCCCC1`: the negative logarithm of the IC50 (pIC50) was 6.85.

Regarding `C[C@@H]1CN([C@@H](C)CO)S(=O)(=O)c2ccc(C#Cc3cncnc3)cc2O[C@H]1CN(C)C(=O)NC1CCCCC1`, the pIC50 is 6.49.

With `C[C@@H]1CN([C@@H](C)CO)S(=O)(=O)c2ccc(C#Cc3cccc(F)c3)cc2O[C@H]1CN(C)C(=O)NC1CC1`, the negative logarithm of the IC50 (pIC50) is 6.00.

Consider `C[C@@H]1CN([C@@H](C)CO)S(=O)(=O)c2ccc(C#Cc3ccccc3F)cc2O[C@H]1CN(C)C(=O)NC1CCCCC1`, for which the pIC50 was 7.04.

As for `C[C@@H]1CN([C@@H](C)CO)S(=O)(=O)c2ccc(C#Cc3cccnc3)cc2O[C@H]1CN(C)C(=O)NC1CCCCC1`, the pIC50 was 6.85.

As for `C[C@@H]1CN([C@@H](C)CO)S(=O)(=O)c2ccc(C#Cc3cccc(F)c3)cc2O[C@@H]1CN(C)C(=O)NC1CCCCC1`, the negative logarithm of the IC50 (pIC50) is 5.41.

As for `C[C@@H]1CN([C@@H](C)CO)S(=O)(=O)c2ccc(C#Cc3cccc(F)c3)cc2O[C@H]1CN(C)C(=O)C1CCOCC1`, the negative-log IC50 (pIC50) is 5.10.

For `C#Cc1ccc2c(c1)O[C@@H](CN(C)C(=O)NC1CCCCC1)[C@H](C)CN([C@@H](C)CO)S2(=O)=O`, the pIC50 is 5.11.

For `C[C@@H]1CN([C@@H](C)CO)S(=O)(=O)c2ccc(C#Cc3cccc(F)c3)cc2O[C@H]1CN(C)C(=O)C1CCCCC1`, the pIC50 is 6.36.

In the case of `COc1ccc(OC[C@H](C)N2C[C@@H](C)[C@H](CN(C)C(=O)NC3CCCCC3)Oc3cc(C#Cc4cccnc4)ccc3S2(=O)=O)cc1`, the negative-log IC50 (pIC50) is 7.02.

On to `C[C@H](CO)N1C[C@H](C)[C@H](CN(C)C(=O)NC2CCCCC2)Oc2cc(C#Cc3cccc(F)c3)ccc2S1(=O)=O`, for which the negative logarithm of the IC50 (pIC50) is < 4.70.

As to `C[C@@H]1CN([C@@H](C)CO)S(=O)(=O)c2ccc(/C=C/c3ccccc3)cc2O[C@H]1CN(C)C(=O)NC1CCCCC1`, the negative-log IC50 (pIC50) is 6.72.

On to `C[C@@H]1CN([C@@H](C)CO)S(=O)(=O)c2ccc(C#Cc3ccc(Cl)cc3)cc2O[C@H]1CN(C)C(=O)NC1CCCCC1`, for which the negative-log IC50 (pIC50) was 7.25.

With `C[C@@H]1CN([C@@H](C)CO)S(=O)(=O)c2ccc(C#Cc3cccc(F)c3)cc2O[C@H]1CN(C)C(=O)CC1CCCCC1`, the pIC50 is 6.44.

As for `C[C@@H]1CN([C@@H](C)CO)S(=O)(=O)c2ccc(C#CBr)cc2O[C@H]1CN(C)C(=O)NC1CCCCC1`, the pIC50 was < 4.70.

Regarding `C[C@@H]1CN([C@@H](C)CO)S(=O)(=O)c2ccc(C#Cc3cncn3C)cc2O[C@H]1CN(C)C(=O)NC1CCCCC1`, the pIC50 is 5.80.

Take `CCNC(=O)N(C)C[C@@H]1Oc2cc(C#Cc3cccc(F)c3)ccc2S(=O)(=O)N([C@@H](C)CO)C[C@H]1C`: the pIC50 is 5.85.

Regarding `C[C@@H]1CN([C@@H](C)CO)S(=O)(=O)c2ccc(C#Cc3cccnc3)cc2O[C@H]1CCC(=O)NC1CCCCC1`, the pIC50 is 5.04.

With `C[C@@H]1CN([C@@H](C)CO)S(=O)(=O)c2ccc(C#Cc3ccc(F)cn3)cc2O[C@H]1CN(C)C(=O)NC1CCCCC1`, the pIC50 is 6.59.

For `CCCNC(=O)N(C)C[C@@H]1Oc2cc(C#Cc3cccc(F)c3)ccc2S(=O)(=O)N([C@@H](C)CO)C[C@H]1C`, the negative logarithm of the IC50 (pIC50) is 6.26.

With `C[C@@H]1CN([C@@H](C)CN(C)C)S(=O)(=O)c2ccc(C#Cc3ccc(F)cc3)cc2O[C@H]1CN(C)C(=O)NC1CCCCC1`, the pIC50 is 7.49.

Take `C[C@@H]1CN([C@@H](C)CO)S(=O)(=O)c2ccc(C#Cc3ccccc3)cc2O[C@H]1CN(C)C(=O)NC1CCCCC1`: the negative logarithm of the IC50 (pIC50) is 7.12.

As to `C[C@@H]1CN([C@@H](C)CO)S(=O)(=O)c2ccc(C#Cc3cccc(F)c3)cc2O[C@H]1CN(C)C(=O)NC1CCCC1`, the pIC50 was 7.10.

Regarding `C[C@@H]1CN([C@@H](C)CO)S(=O)(=O)c2ccc(C#Cc3ccc(F)cc3)cc2O[C@H]1CN(C)C(=O)NC1CCCCC1`, the negative-log IC50 (pIC50) is 7.43.

Consider `C[C@H]1CN([C@@H](C)CO)S(=O)(=O)c2ccc(C#Cc3cccc(F)c3)cc2O[C@H]1CN(C)C(=O)NC1CCCCC1`, for which the negative-log IC50 (pIC50) was 5.20.

Take `C[C@@H]1CN([C@@H](C)CO)S(=O)(=O)c2ccc(C#CC3CCCCC3)cc2O[C@H]1CN(C)C(=O)NC1CCCCC1`: the pIC50 was 7.05.

As for `C[C@@H]1CN([C@@H](C)CO)S(=O)(=O)c2ccc(C#Cc3cccc(F)c3)cc2O[C@H]1CN(C)CCC1CCNCC1`, the negative-log IC50 (pIC50) is 5.13.

On to `C[C@@H]1CN([C@H](C)CO)S(=O)(=O)c2ccc(C#Cc3cccc(F)c3)cc2O[C@@H]1CN(C)C(=O)NC1CCCCC1`, for which the negative logarithm of the IC50 (pIC50) was 5.28.

In the case of `C[C@@H]1CN([C@@H](C)CO)S(=O)(=O)c2ccc(-c3cccnc3)cc2O[C@H]1CN(C)C(=O)NC1CCCCC1`, the pIC50 is 5.19.

As for `C[C@@H]1CN([C@@H](C)CO)S(=O)(=O)c2ccc(C#Cc3cccc(Cl)c3)cc2O[C@H]1CN(C)C(=O)NC1CCCCC1`, the negative logarithm of the IC50 (pIC50) was 7.22.

For the compound `C[C@@H]1CN([C@H](C)CO)S(=O)(=O)c2ccc(C#Cc3cccc(F)c3)cc2O[C@H]1CN(C)C(=O)NC1CCCCC1`, the pIC50 was 6.22.

In the case of `C[C@H](CO)N1C[C@H](C)[C@@H](CN(C)C(=O)NC2CCCCC2)Oc2cc(C#Cc3cccc(F)c3)ccc2S1(=O)=O`, the negative-log IC50 (pIC50) was 5.77.

With `C[C@@H]1CN([C@@H](C)CO)S(=O)(=O)c2ccc(C#Cc3cccnc3)cc2O[C@H]1CN(C)C(=S)NC1CCCCC1`, the pIC50 is 6.80.

For the compound `C[C@@H]1CN([C@@H](C)CO)S(=O)(=O)c2ccc(C#Cc3ccc(F)c(F)c3)cc2O[C@H]1CN(C)C(=O)NC1CCCCC1`, the pIC50 is 7.55.

For the compound `C[C@H]1CN([C@@H](C)CO)S(=O)(=O)c2ccc(C#Cc3cccc(F)c3)cc2O[C@@H]1CN(C)C(=O)NC1CCCCC1`, the pIC50 was 6.00.

As to `C[C@@H]1CN([C@@H](C)CO)S(=O)(=O)c2ccc(C#Cc3cccc(F)c3)cc2O[C@H]1CN(C)C(=O)c1ccno1`, the negative logarithm of the IC50 (pIC50) was 4.72.

With `Cc1noc(C)c1NC(=O)N(C)C[C@@H]1Oc2cc(C#Cc3cccc(F)c3)ccc2S(=O)(=O)N([C@@H](C)CO)C[C@H]1C`, the pIC50 is 4.96.

Take `C[C@@H]1CN([C@@H](C)CO)S(=O)(=O)c2ccc(C#Cc3cccc(F)c3)cc2O[C@H]1CN(C)C(=O)OC(C)(C)C`: the pIC50 was 5.80.

`C[C@@H]1CN([C@@H](C)CO)S(=O)(=O)c2ccc(C#Cc3cccc(F)c3)cc2O[C@H]1CN(C)C(=O)NCC1CCCCC1`: the pIC50 is 6.80.
